Data: ChEMBL document CHEMBL4393681, “The identification of naturally occurring labdane diterpenoid calcaratarin D as a potential anti-inflammatory agent” (Eur J Med Chem, 2019)

How the values were obtained:
[1] = test system: RAW264.7; test: Anti-inflammatory activity in mouse RAW264.7 cells assessed as inhibition of LPS-induced TNFalpha production at 5 uM pretreated for 1 hr followed by LPS stimulation and measured after 18 hrs by ELISA relative to control; type: functional; parameters: scale not given: the % may be the effect or the level left
Method in brief: (§1)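 DMSO stocks (100 mM) were tested at 0.1, 1, 5 and 20 µM on LPS-stimulated RAW264.7 cells, with dexamethasone 1 µM as positive control. Secreted TNF-α or IL-6 was normalized to the percentage of viable LPS-stimulated cells at each concentration. Mean of three separate experiments, each in triplicate.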

[2] = Cytotoxicity against mouse RAW264.7 cells assessed as cell viability at 20 uM incubated for 18 hrs by celltiter-glo luminescent assay relative to control; type: cell-based; conditions: read-out: Activity
Method in brief: (§2)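 Non-stimulated RAW264.7 cells were exposed to 0.1, 1, 5 and 20 µM compound from 100 mM DMSO stocks. Percent viability is the mean of three separate experiments with triplicate samples.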

[3] = test system: RAW264.7; test: Anti-inflammatory activity in mouse RAW264.7 cells assessed as inhibition of LPS-induced TNFalpha production at 0.1 uM pretreated for 1 hr followed by LPS stimulation and measured after 18 hrs by ELISA relative to control; type: functional; parameters: scale not given: the % may be the effect or the level left; method in brief: as §1
[4] = test system: RAW264.7; test: Anti-inflammatory activity in mouse RAW264.7 cells assessed as inhibition of LPS-induced TNFalpha production at 20 uM pretreated for 1 hr followed by LPS stimulation and measured after 18 hrs by ELISA relative to control; type: functional; parameters: scale not given: the % may be the effect or the level left; method in brief: as §1
[5] = test system: RAW264.7; test: Anti-inflammatory activity in mouse RAW264.7 cells assessed as inhibition of LPS-induced TNFalpha production at 1 uM pretreated for 1 hr followed by LPS stimulation and measured after 18 hrs by ELISA relative to control; type: functional; parameters: scale not given: the % may be the effect or the level left; method in brief: as §1
[6] = test system: RAW264.7; test: Anti-inflammatory activity in mouse RAW264.7 cells assessed as inhibition of LPS-induced IL-6 production at 1 uM pretreated for 1 hr followed by LPS stimulation and measured after 18 hrs by ELISA relative to control; type: functional; parameters: scale not given: the % may be the effect or the level left; method in brief: as §1
[7] = Cytotoxicity against mouse RAW264.7 cells assessed as cell viability at 0.1 uM incubated for 18 hrs by celltiter-glo luminescent assay relative to control; type: cell-based; conditions: read-out: Activity; method in brief: as §2
[8] = Cytotoxicity against mouse RAW264.7 cells assessed as cell viability at 5 uM incubated for 18 hrs by celltiter-glo luminescent assay relative to control; type: cell-based; conditions: read-out: Activity; method in brief: as §2
[9] = test system: RAW264.7; test: Anti-inflammatory activity in mouse RAW264.7 cells assessed as inhibition of LPS-induced IL-6 production at 0.1 uM pretreated for 1 hr followed by LPS stimulation and measured after 18 hrs by ELISA relative to control; type: functional; parameters: scale not given: the % may be the effect or the level left; method in brief: as §1
[10] = Cytotoxicity against mouse RAW264.7 cells assessed as cell viability at 1 uM incubated for 18 hrs by celltiter-glo luminescent assay relative to control; type: cell-based; conditions: read-out: Activity; method in brief: as §2
[11] = test system: RAW264.7; test: Anti-inflammatory activity in mouse RAW264.7 cells assessed as inhibition of LPS-induced IL-6 production at 5 uM pretreated for 1 hr followed by LPS stimulation and measured after 18 hrs by ELISA relative to control; type: functional; parameters: scale not given: the % may be the effect or the level left; method in brief: as §1
[12] = test system: RAW264.7; test: Anti-inflammatory activity in mouse RAW264.7 cells assessed as inhibition of LPS-induced IL-6 production at 20 uM pretreated for 1 hr followed by LPS stimulation and measured after 18 hrs by ELISA relative to control; type: functional; parameters: scale not given: the % may be the effect or the level left; method in brief: as §1

SMILES	Activity [1]	viability at 18 h, 20 µM [2]	Activity [3]	Activity [4]	Activity [5]	Activity [6]	viability at 18 h, 0.1 µM [7]	viability at 18 h, 5 µM [8]	Activity [9]	viability at 18 h, 1 µM [10]	Activity [11]	Activity [12]
C=C1CC[C@H]2C(C)(C)CCC[C@]2(C)[C@H]1C/C=C(\CCO)C(=O)O	60.7%	87.6%	104.7%	50.2%	80.7%	88.3%	102%	96.6%	106%	99.2%	79.9%	63.5%
C=C1CC[C@H]2C(C)(C)CCC[C@]2(C)[C@H]1C[C@@H](O)C1=CCOC1=O [CURCUCOMOSIN C]	79.3%	91.9%	112%	33.4%	101.5%	84%	109%	108%	100.6%	111%	75.6%	47.1%
C=C1CC[C@H]2C(C)(C)CCC[C@]2(C)[C@H]1/C=C/C1=CCOC1=O [VILLOSIN]	74.6%	59%	80.4%	133.5%	86.6%	87.6%	104%	103%	98.4%	105%	101.5%	170.1%
C=C1CC[C@H]2C(C)(C)CCC[C@]2(C)[C@H]1C/C=C1/CCOC1=O	69.9%	85%	99.8%	48%	81.8%	94.1%	103%	95.4%	101.5%	101%	85.6%	64.8%
C=C1CC[C@H]2C(C)(C)CCC[C@]2(C)[C@H]1C[C@H](O)[C@H]1C(=O)OC[C@H]1O	109.5%	98.3%	111.1%	86.8%	108.6%	101.7%	108%	107%	104.6%	106%	104.3%	71.8%
C=C1CC[C@H]2C(C)(C)CCC[C@]2(C)[C@H]1C/C=C1\C=COC1=O	53.6%	82.6%	94.1%	26.6%	84.6%	99.6%	102%	90.8%	99%	97.7%	85.9%	61.5%
CC1(C)CCC[C@@]2(C)[C@H]1CC[C@]1(CO1)[C@@H]2C/C=C1\CCOC1=O	55.6%	85.7%	100.3%	33.1%	88.3%	92.3%	97.8%	95.1%	102.3%	97.6%	81.4%	63.9%
C=C1CC[C@H]2C(C)(C)CCC[C@]2(C)[C@H]1C/C=C1\C(=O)OC[C@H]1O	17.5%	47.5%	98.7%	4.8%	71.6%	76.9%	100%	81.7%	100.7%	95.5%	32.2%	10.1%
CC1(C)CCC[C@]2(C)[C@H]3CC(=O)O[C@]3(C)CC[C@@H]12	79.9%	95.9%	104.8%	63.9%	101%	100.3%	99.3%	97.2%	94.6%	96.6%	93.8%	89.7%
C=C1CC[C@H]2C(C)(C)CCC[C@]2(C)[C@H]1C/C=C1\CC(OC)OC1=O (stereo not given in full)	44.7%	100%	104.7%	27.5%	77.7%	79.1%	102%	101%	101%	102%	70%	59.9%
C=C1CC[C@H]2C(C)(C)CCC[C@]2(C)[C@H]1C/C=C1\CC(OCC)OC1=O (stereo not given in full)	65.3%	96.3%	101.6%	48.1%	86.8%	100.3%	102%	94.9%	102.3%	100%	95.9%	80.9%
C=C1CC[C@H]2C(C)(C)CCC[C@]2(C)[C@H]1C/C=C1\CC(O)OC1=O (stereo not given in full)	81.9%	79%	100.2%	71.1%	89.6%	82.4%	102%	86.3%	99.1%	92.7%	64%	59.4%
C=C1CC[C@H]2C(C)(C)CCC[C@]2(C)[C@H]1C/C=C1\CCOC1=O	73.1%	100%	104.4%	52.6%	94.6%	93.9%	103%	102%	103%	107%	83.9%	76.3%
CC1(C)CCC[C@@]2(C)[C@H]1CC[C@@]1(CO1)[C@@H]2C/C=C1\CCOC1=O	48.4%	80.4%	114.8%	20.5%	88.6%	79.7%	101%	90.9%	101.6%	97%	35.2%	22.3%
C=C1CC[C@H]2C(C)(C)CCC[C@]2(C)[C@H]1CC=O	73.7%	91.9%	104%	48.5%	91.7%	95%	100%	101%	100%	101%	93%	72.8%
